The list is not random: actives were taken first. Their share in the collection is about 3.5%.
MrgX1 allo act: human MrgX1 positive allosteric modulation, primary screen | MrgX1-HEK293, Fluo-4 calcium flux, FDSS; hits give high values | AID 588675 | B-score at 10 µM | 310,000 tested, 0.63% active;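 active = plate-corrected calcium response at least 3 library SD above typical, normal starting fluorescence, not activating the receptor alone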;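 also: compound read alongside a low EC10 to EC30 dose of BAM8-22 agonist; peak minus trough fluorescence over baseline measured at the second addition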
Target sequence (Q96LB2 whole entry, looked up): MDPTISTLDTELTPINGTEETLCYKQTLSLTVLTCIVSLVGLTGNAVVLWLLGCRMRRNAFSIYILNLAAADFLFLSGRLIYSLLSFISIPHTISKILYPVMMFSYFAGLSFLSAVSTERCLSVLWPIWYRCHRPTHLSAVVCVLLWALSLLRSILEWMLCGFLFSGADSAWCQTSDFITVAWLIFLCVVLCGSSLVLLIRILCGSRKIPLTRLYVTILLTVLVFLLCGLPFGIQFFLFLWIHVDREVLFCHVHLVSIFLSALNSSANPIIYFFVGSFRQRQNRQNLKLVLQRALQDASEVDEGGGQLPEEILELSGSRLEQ
MrgX1 antagonist: human MrgX1 receptor antagonism, primary screen; Q96LB2; MRGX1-HEK293 calcium flux, Fluo-4, BAM8-22 antagonism; hits give low values; B-score at 10 µM; 310,000 tested, 1.3% active;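 active = calcium-response B-score plate-corrected more than 3 library SD below zero, starting fluorescence within 5 deviations, no agonist response on first addition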;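 also: peak minus trough fluorescence over baseline after final BAM8-22 challenge near maximal dose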
RGS4 block: human RGS4 inhibition; P49798; HEK293 M3R/RGS4 inducible, Fluo-4 calcium flux; hits give high values; triggered by carbachol at its EC20; B-score at 10 µM; 310,000 tested, 0.45% active; AID 463165;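 active = B-score, a plate-corrected calcium signal, over three deviations above library mean, with baseline fluorescence within five deviations of library mean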;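 also: RGS4 expression induced by doxycycline in cells with stable M3 receptor; B-score is computed from the integrated fluorescence ratio over baseline after carbachol; higher B-score means a larger calcium signal and so more RGS4 inhibition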
Target sequence (P49798 whole entry, looked up): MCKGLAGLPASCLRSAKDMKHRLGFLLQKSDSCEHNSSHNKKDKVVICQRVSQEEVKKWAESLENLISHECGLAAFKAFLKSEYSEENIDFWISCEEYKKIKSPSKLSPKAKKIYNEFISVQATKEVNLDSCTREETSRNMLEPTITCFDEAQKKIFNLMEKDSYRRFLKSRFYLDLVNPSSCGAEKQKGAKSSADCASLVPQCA
MrgX1 agonist: agonists of human MrgX1 receptor; B-score at 10 µM; MrgX1-HEK293 cells, Fluo-4 calcium fluorescence, agonist mode; hits give high values; Q96LB2; 310,000 tested, 0.44% active; AID 588627;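 active = calcium response B-score plate-corrected fluorescence ratio at least 3 library SD, with starting fluorescence B-score inside 5 SD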
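System: HEK293 cells stably expressing human MrgX1 receptor; Dosing: test compound in the initial addition of three; Schedule: overnight plating, then 30 min 37 °C plus 30 min room-temperature dye loading; Detection: kinetic calcium dye fluorescence, Fluo-4 NW; Controls: per-plate positive and negative controls for Z′ factor.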
RGS4 pot: RGS4 potentiation or activation; HEK293 M3R/inducible RGS4, carbachol calcium flux Fluo4; hits give low values; 310,000 tested, 0.92% active; AID 463111; B-score at 10 µM;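 active = B-score of the integrated calcium signal more than 4 SD below the library mean, with starting fluorescence not abnormally high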;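 also: negative B-score means reduced calcium response which marks RGS4 activation or potentiation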
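Assay system: HEK293 FlpIn-TREx cells, stable M3R, doxycycline-inducible RGS4 / Probe or stimulus: carbachol, ECmax concentration / Times: overnight RGS4 induction, 30 min dye load 37 °C, 20 min compound RT / Signal: kinetic calcium fluorescence imaging with Fluo4-AM dye, 2 µM / Measure: Agonist-evoked peak-minus-minimum fluorescence over baseline, integrated ratio, B score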
MrgX1 PAM conf: confirmation of human MrgX1 receptor positive allosteric modulators. activation (ratio percentage), % at 10 µM. AID 602413. 1,200 tested, 13% active. shares compounds with MrgX1 allo act. MrgX1-HEK293, Fluo-4 calcium fluorescence, FDSS;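 active = ratio at least 3 SD above the weak peptide control, stable starting fluorescence, no direct agonism earlier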;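 also: compound followed by low BAM8-22 agonist challenge near EC20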
HEK293 Ca flux: counter-screen for MrgX1 antagonists: effect in parental HEK293 cells; 4,000 tested, 2% active; fluorescence ratio F(max-min)/F0 at 10 µM; Fluo-4 calcium fluorescence, FDSS; shares compounds with MrgX1 antagonist;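 active = duplicate-averaged calcium fluorescence ratio at least three times the standard deviation of buffer wells, a nonspecific response in parental cells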
HEK293 Ca counter: activity in parental HEK293 cells without MrgX1 | shares compounds with MrgX1 antagonist | parental HEK293 calcium flux, Fluo-4 fluorescence ratio; hits give high values | fluorescence ratio F(max-min)/F0 at 10 µM | 4,000 tested, 0.4% active | AID 624114;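 active = calcium fluorescence ratio, averaged over duplicates, at least 3 SD of the buffer-well ratio, meaning a nonspecific response in receptor-free cells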;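 also: untransfected parental HEK293 lacking MrgX1 used as counterscreen for MrgX1 allosteric activators; fluorescence change taken during the second addition on a kinetic imager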
HEK293 Ca cntr2: counter-screen for MrgX1 activators: effect in parental HEK293 cells. shares compounds with MrgX1 antagonist. Fluo-4 calcium fluorescence (FDSS); hits give high values. fluorescence ratio F(max-min)/F0 at 10 µM. 4,000 tested, 8.7% active. AID 624115;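 active = calcium fluorescence ratio at least three times the spread of buffer wells, meaning a non-specific response in parental cells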
* marks the source's active call; other numbers are inactive results; i = inactive; / = not tested or not shown.

SMILES	MrgX1 allo act	MrgX1 antagonist	RGS4 block	MrgX1 agonist	RGS4 pot	MrgX1 PAM conf	HEK293 Ca flux	HEK293 Ca counter	HEK293 Ca cntr2
Cc1ccc(S(=O)(=O)c2nnn(-c3cccc(F)c3)c2N)cc1	8.9*	i	i	i	i	i	i	i	i
CN1CCN(CCC=C2c3ccccc3Sc3ccc(S(=O)(=O)N(C)C)cc32)CC1	i	i	/	i	/	/	/	/	/
O=C(O)CN1CCCCC1	9.7*	i	i	i	i	i	i	i	i
CC(=O)Nc1ccc(NC(=O)C(C)OC(=O)/C(C#N)=C/c2ccc(N(C)C)cc2)cc1 (stereo not drawn)	i	i	i	i	i	/	/	/	/
Cn1c(=O)c2c(nc(CN3CCc4ccccc4C3)n2Cc2ccccc2)n(C)c1=O	17*	i	i	i	i	13%*	i	i	i
Cc1cc(C)n2c(SCC(=O)Nc3ccc(F)cc3)nnc2n1	14*	i	i	i	i	i	i	i	i
c1ccc2nc(-c3ccc(-n4ccnc4)cc3)ccc2c1	8.9*	i	i	i	i	i	i	i	i
Cc1cc(-n2c(C)cc(C(=O)CCl)c2C)no1	10*	i	i	i	i	i	i	i	i
Cc1cc(N/N=C/c2ccccc2)nc(NCc2ccccc2)n1	i	i	i	i	i	/	/	/	/
CCNC(=O)OCC12CC3CC(CC(C3)C1)C2	9.8*	i	i	i	i	i	i	i	i
Cc1ccc(C)n1-n1c(C)nc2sc(-c3ccccc3)cc2c1=O	19*	i	i	i	i	i	i	i	i
Cc1ccc(C)c(N2CCN(C(=O)c3ccc(N4CCOCC4)c([N+](=O)[O-])c3)CC2)c1	i	i	i	i	i	/	/	/	/
O=C(NCCc1ccccc1Cl)c1ccc2nc3ccccc3c(=O)n2c1	i	i	i	i	i	/	/	/	/
COc1ccccc1COc1ccc2c(C)c(CC(=O)O)c(=O)oc2c1C	13*	i	i	i	i	i	i	i	i
NC(=O)C1CCN(C(=O)COCc2cc(-c3ccc4c(c3)OCO4)on2)CC1	17*	i	i	i	i	i	i	i	i
O=C(NCCc1ccccc1)C(=O)NCC1OCCN1S(=O)(=O)c1cc(F)ccc1F (stereo not drawn)	i	i	i	i	i	/	/	/	/
O=C(O)c1ccc(/C=C2/SC(=S)N(Cc3ccccc3)C2=O)cc1	i	i	i	i	i	/	/	/	/
CN(C)CCCNc1ccc(-c2cc(Nc3cccc(Cl)c3)ncn2)cn1	7.8*	i	i	i	i	i	i	i	i
CCOc1ccc2nc(SCC(=O)NCc3ccccc3OC)[nH]c2c1	15*	i	i	i	i	i	i	i	i
COc1cccc(C(=O)/C=C/Nc2ccc(S(=O)(=O)Nc3cc(OC)nc(OC)n3)cc2)c1	20*	i	i	i	i	i	i	i	i
COC(=O)c1ccccc1NC(=O)Cn1cc2c(n1)CCC(C)C2 (stereo not drawn)	23*	i	i	i	i	i	i	i	i
COc1ccc(C(=O)C2CCN(CC(=O)Nc3ccc(OC)cc3OC)CC2)cc1	7.5*	i	i	i	i	i	i	i	i
O=C(OCC(=O)N1CCCC1)c1ccc(S(=O)(=O)Nc2ccccc2)cc1	12*	i	i	i	i	i	i	i	i
Brc1ccc(C2=Nn3c(nnc3-c3cccnc3)SC2)s1	i	i	i	i	i	/	/	/	/
COc1ccccc1OCC(=O)Nc1nnc(C2CCCC2)s1	i	i	i	i	i	/	/	/	/
SMILES	MrgX1 allo act	MrgX1 antagonist	RGS4 block	MrgX1 agonist	RGS4 pot	MrgX1 PAM conf	HEK293 Ca flux	HEK293 Ca counter	HEK293 Ca cntr2
O=C(NCC1CCCN1S(=O)(=O)c1cccs1)c1ccccc1 (stereo not drawn)	i	i	i	i	i	/	/	/	/
CS(=O)(=O)C1=NSC2=NC(=O)/C(=C\c3ccc(OS(=O)(=O)c4ccccc4)cc3)C(=N)N21	30*	i	i	i	i	25%*	i	i	i
Cc1ccc(S(=O)(=O)NC(C)(C)C)cc1C(=O)OCC(=O)N1CCCC1=O	i	i	i	i	i	/	/	/	/
CCN(CC)CCNC(=O)/C(=C/c1cn(C)c2ccccc12)NC(=O)c1ccc(OC)c(OC)c1	i	i	i	i	i	/	/	/	/
CC(=O)Oc1ccc(C(=O)Nc2ccccc2C(=O)Nc2cccc(C(=O)O)c2)cc1	10*	i	i	i	i	i	i	i	i
CSc1cc(-c2ccccc2)n(C)c(=O)c1C#N	i	i	i	i	i	/	/	/	/
COc1ccc(C(=O)c2ccc(N(C)C)cc2)c(OC)c1	8.7*	i	i	i	i	i	i	i	i
Cc1cccc(C)c1OCC(=O)Nc1ncn[nH]1	i	i	i	i	i	/	/	/	/
O=C(NC(=S)NNC(=O)[C@H]1C[C@@H]1c1ccccc1)c1ccc(F)cc1	i	i	i	i	i	/	/	/	/
O=C(C[n+]1ccc(-c2ccccc2)cc1)Nc1ccc([N+](=O)[O-])cc1	i	i	i	i	i	/	/	/	/
COc1ccc(C(=O)Cn2cc[n+](C)c2)cc1	i	i	i	i	i	/	/	/	/
CC(C)(C)c1cc(N)n2nc(C(C)(C)C)cc2n1	7.7*	i	i	i	i	i	i	i	i
CC(=O)N(CCC1(c2ccc(C)cc2)CCOC(C(C)C)C1)Cc1ccco1 (stereo not drawn)	10*	i	i	i	i	i	i	i	i
COC(=O)CN1C(=O)C2(C(C#N)=C(N)Oc3n[nH]c(-c4cccs4)c32)c2ccccc21 (stereo not drawn)	i	i	i	i	i	/	/	/	/

Source: PubChem
